Source: ChEMBL document CHEMBL1126871, “Non-steroidal glucocorticoid-like substances: receptor binding and in vivo activity” (J Med Chem, 1993)
Values belong to the molecule of their own block, whether it stands above or below them. Calls of active or inactive are those of the source. The rule behind the calls is not given here.

Columns and labels:
Type in all cases: functional, organism-based
[1] = biological target: T1, Glucocorticoid receptor (Rattus norvegicus) (UniProt P06536); test: In vivo glucocorticoid profile, depression of adrenal weight in rat at 50 mg/kg peroral dose; design: dose 50 mg/kg
T1 sequence (whole entry): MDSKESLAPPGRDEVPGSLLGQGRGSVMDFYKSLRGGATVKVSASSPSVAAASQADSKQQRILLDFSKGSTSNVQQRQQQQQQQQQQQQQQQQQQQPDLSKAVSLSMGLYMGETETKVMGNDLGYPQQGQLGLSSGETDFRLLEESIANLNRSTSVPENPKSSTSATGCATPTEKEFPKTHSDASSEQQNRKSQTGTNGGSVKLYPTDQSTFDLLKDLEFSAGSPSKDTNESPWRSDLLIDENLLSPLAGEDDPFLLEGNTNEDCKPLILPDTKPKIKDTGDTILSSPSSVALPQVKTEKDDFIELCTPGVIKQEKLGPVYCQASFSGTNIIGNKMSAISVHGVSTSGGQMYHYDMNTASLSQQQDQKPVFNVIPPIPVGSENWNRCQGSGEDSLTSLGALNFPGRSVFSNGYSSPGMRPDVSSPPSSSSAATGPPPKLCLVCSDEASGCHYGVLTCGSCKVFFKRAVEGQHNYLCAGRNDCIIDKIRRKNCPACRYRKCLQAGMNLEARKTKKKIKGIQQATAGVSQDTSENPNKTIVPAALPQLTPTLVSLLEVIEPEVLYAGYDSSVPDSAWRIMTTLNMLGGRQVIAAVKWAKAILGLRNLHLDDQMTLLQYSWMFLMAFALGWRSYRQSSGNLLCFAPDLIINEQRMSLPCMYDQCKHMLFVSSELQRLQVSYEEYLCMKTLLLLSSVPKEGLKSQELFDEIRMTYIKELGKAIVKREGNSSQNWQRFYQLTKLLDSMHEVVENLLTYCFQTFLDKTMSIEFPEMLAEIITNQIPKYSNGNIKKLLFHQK
How it was run: (§1)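 Two-week oral glucocorticoid profile in rats. Thymus weight, adrenal weight and body weight gain are each expressed as % change from control.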

[2] = biological target: T1, Glucocorticoid receptor (Rattus norvegicus); test: In vivo antiinflammatory activity in the rat, alpha-tocopherol filled pouch 48 mg/kg peroral dose; IA = inactive; design: dose 48 mg/kg
[3] = biological target: T1, Glucocorticoid receptor (Rattus norvegicus); test: In vivo glucocorticoid profile, depression of body weight gain without altered food consumption in rat at 50 mg/kg peroral dose; design: dose 50 mg/kg; how it was run: as §1
[4] = biological target: T1, Glucocorticoid receptor (Rattus norvegicus); test: In vivo glucocorticoid profile, depression of thymus weight in rat at 50 mg/kg peroral dose; design: dose 50 mg/kg; how it was run: as §1
[5] = biological target: T1, Glucocorticoid receptor (Rattus norvegicus); test: In vivo antiinflammatory activity in the rat, alpha-tocopherol filled pouch peroral dose; IA = inactive
How it was run: (§2)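 Rats receive an air-filled pouch injected with 0.5 mL DL-α-tocopherol. Oral doses are given daily for 7 days, starting on the day of pouch formation, as suspensions in 1% gum tragacanth. ED50 is in mg/kg po.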

[6] = biological target: T1, Glucocorticoid receptor (Rattus norvegicus); test: In vivo glucocorticoid profile, depression of adrenal weight in rat at 5 mg/kg peroral dose; design: dose 5 mg/kg; how it was run: as §1
[7] = biological target: T1, Glucocorticoid receptor (Rattus norvegicus); test: (§3) In vivo glucocorticoid profile, depression of adrenal weight in rat at 25 mg/kg peroral dose; design: dose 25 mg/kg
How it was run: (§4)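 Two-week oral dosing test in rats. At the end, thymus weight, adrenal weight and body weight gain are recorded and expressed as % change from control.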

[8] = biological target: T1, Glucocorticoid receptor (Rattus norvegicus); test: (§5) In vivo glucocorticoid profile, depression of thymus weight in rat at 25 mg/kg peroral dose; design: dose 25 mg/kg; how it was run: as §4
[9] = biological target: T1, Glucocorticoid receptor (Rattus norvegicus); test: In vivo glucocorticoid profile, depression of body weight gain without altered food consumption in rat at 25 mg/kg peroral dose; design: dose 25 mg/kg; how it was run: as §1
[10] = biological target: T1, Glucocorticoid receptor (Rattus norvegicus); test: In vivo glucocorticoid profile, depression of body weight gain without altered food consumption in rat at 5 mg/kg peroral dose; design: dose 5 mg/kg; how it was run: as §1
[11] = biological target: T1, Glucocorticoid receptor (Rattus norvegicus); test: In vivo glucocorticoid profile, depression of thymus weight in rat at 5 mg/kg peroral dose; design: dose 5 mg/kg; how it was run: as §1
[12] = biological target: T1, Glucocorticoid receptor (Rattus norvegicus); test: (§6) In vivo glucocorticoid profile, depression of adrenal weight in rat at 100 mg/kg peroral dose; design: dose 100 mg/kg; how it was run: as §4
[13] = biological target: T1, Glucocorticoid receptor (Rattus norvegicus); test: as §3; design: dose 25 mg/kg; how it was run: as §1; remark: listed apart in the source
[14] = biological target: T1, Glucocorticoid receptor (Rattus norvegicus); test: In vivo antiinflammatory activity in the rat, alpha-tocopherol filled pouch 25 mg/kg peroral dose; IA = inactive; design: dose 25 mg/kg; how it was run: as §2
[15] = biological target: T1, Glucocorticoid receptor (Rattus norvegicus); test: as §5; design: dose 25 mg/kg; how it was run: as §1; remark: listed apart in the source
[16] = biological target: T1, Glucocorticoid receptor (Rattus norvegicus); test: In vivo glucocorticoid profile, depression of thymus weight in rat at 100 mg/kg peroral dose; design: dose 100 mg/kg; how it was run: as §1
[17] = biological target: T1, Glucocorticoid receptor (Rattus norvegicus); test: In vivo antiinflammatory activity in the rat, alpha-tocopherol filled pouch 100 mg/kg peroral dose; IA = inactive; design: dose 100 mg/kg; how it was run: as §2
[18] = biological target: T1, Glucocorticoid receptor (Rattus norvegicus); test: as §6; design: dose 100 mg/kg; how it was run: as §1; remark: listed apart in the source
[19] = biological target: T1, Glucocorticoid receptor (Rattus norvegicus); test: In vivo glucocorticoid profile, depression of body weight gain without altered food consumption in rat at 100 mg/kg peroral dose; design: dose 100 mg/kg; how it was run: as §1
[20] = biological target: T1, Glucocorticoid receptor (Rattus norvegicus); test: In vivo antiinflammatory activity in the rat, alpha-tocopherol filled pouch 50 mg/kg peroral dose; IA = inactive; design: dose 50 mg/kg
[21] = biological target: T1, Glucocorticoid receptor (Rattus norvegicus); test: (§7) In vivo glucocorticoid profile, depression of adrenal weight in rat at 1 mg/kg peroral dose; design: dose 1 mg/kg; how it was run: as §4
[22] = biological target: T1, Glucocorticoid receptor (Rattus norvegicus); test: (§8) In vivo glucocorticoid profile, depression of thymus weight in rat at 1 mg/kg peroral dose; design: dose 1 mg/kg; how it was run: as §4
[23] = biological target: T1, Glucocorticoid receptor (Rattus norvegicus); test: (§9) In vivo glucocorticoid profile, depression of body weight gain without altered food consumption in rat at 1 mg/kg peroral dose; design: dose 1 mg/kg; how it was run: as §4
[24] = biological target: T1, Glucocorticoid receptor (Rattus norvegicus); test: In vivo glucocorticoid profile, depression of adrenal weight in rat at 0.2 mg/kg peroral dose; design: dose 0.2 mg/kg; how it was run: as §1
[25] = biological target: T1, Glucocorticoid receptor (Rattus norvegicus); test: In vivo glucocorticoid profile, depression of thymus weight in rat at 0.2 mg/kg peroral dose; design: dose 0.2 mg/kg; how it was run: as §1
[26] = biological target: T1, Glucocorticoid receptor (Rattus norvegicus); test: In vivo glucocorticoid profile, depression of body weight gain without altered food consumption in rat at 0.2 mg/kg peroral dose; design: dose 0.2 mg/kg; how it was run: as §1
[27] = biological target: T1, Glucocorticoid receptor (Rattus norvegicus); test: In vivo anti-inflammatory activity in the rat, alpha-tocopherol filled pouch peroral dose; how it was run: as §2
[28] = biological target: T1, Glucocorticoid receptor (Rattus norvegicus); test: In vivo antiinflammatory activity in the rat, alpha-tocopherol filled pouch 70 mg/kg peroral dose; IA = inactive; design: dose 70 mg/kg
[29] = biological target: T1, Glucocorticoid receptor (Rattus norvegicus); test: as §7; design: dose 1 mg/kg; how it was run: as §1; remark: listed apart in the source
[30] = biological target: T1, Glucocorticoid receptor (Rattus norvegicus); test: as §8; design: dose 1 mg/kg; how it was run: as §1; remark: listed apart in the source
[31] = biological target: T1, Glucocorticoid receptor (Rattus norvegicus); test: as §9; design: dose 1 mg/kg; how it was run: as §1; remark: listed apart in the source

Structure (SMILES): C=CCN1C(=O)N(CC=C)C(=O)C2(CC=C3[C@H](CCC4=Cc5c(cnn5-c5ccc(F)cc5)C[C@@]43C)O2)C1=O
Change [1]: -37% | ED50 [2]: inactive | Weight gain [3]: -58 | Change [4]: -34%

Structure (SMILES): CCOC(=O)C1(C(=O)OCC)CCC=C2[C@@H]1CCC1=Cc3c(cnn3-c3ccc(F)cc3)C[C@@]12C
Change [6]: 0% | ED50 [17]: inactive | Change [18]: -47% | Change [16]: -80% | Weight gain [19]: -186 | Weight gain [10]: 0 | Change [11]: 0%

Structure (SMILES): C[C@]12Cc3cnn(-c4ccccc4)c3C=C1CC[C@@H]1OC3(CC=C12)C(=O)NC(=O)NC3=O
Change [12]: 0% | Change [1]: 0% | Change [16]: 0% | ED50 [20]: inactive | Weight gain [19]: 0 | Weight gain [3]: 0 | Change [4]: -34%

Structure (SMILES): C#C[C@]1(O)CCC2[C@@H]3CCC4=Cc5c(cnn5-c5ccc(F)cc5)C[C@]4(C)C3=CC[C@@]21C (some centres not stated)
Change [21]: -35% | Change [6]: -60% | Change [22]: -41% | Weight gain [10]: -145 | Change [11]: -76% | Weight gain [23]: 0

Structure (SMILES): COC(=O)CN1C(=O)N(CC(=O)OC)C(=O)C2(CC=C3[C@H](CCC4=Cc5c(cnn5-c5ccc(F)cc5)C[C@@]43C)O2)C1=O
Change [13]: 0% | Change [15]: 0% | ED50 [28]: inactive | Weight gain [9]: 0

The remaining lines, values ahead:

ED50 [5]: inactive | Change [6]: -38% | Change [7]: -50% | Change [8]: -62% | Weight gain [9]: -86 | Weight gain [10]: -62 | Change [11]: -51%
Structure (SMILES): C[C@]12Cc3cnn(-c4ccccc4)c3C=C1CC[C@@H]1OC3(CC=C12)C(=O)c1ccccc1C3=O

Change [12]: -45% | Change [13]: 0% | ED50 [14]: inactive | Change [15]: -34% | Change [16]: -34% | Weight gain [9]: 0
Structure (SMILES): CCN1C(=O)N(CC)C(=O)C2(CC=C3[C@H](CCC4=Cc5c(cnn5-c5ccc(F)cc5)C[C@@]43C)O2)C1=O

Change [1]: 0% | ED50 [14]: inactive | Weight gain [3]: 0 | Change [4]: 0%
Structure (SMILES): CCCN1C(=O)N(CCC)C(=O)C2(CC=C3[C@H](CCC4=Cc5c(cnn5-c5ccc(F)cc5)C[C@@]43C)O2)C1=O

Change [24]: -25% | Change [21]: -57% | Change [6]: -63% | Change [25]: -28% | Change [22]: -71% | Weight gain [26]: -55 | Weight gain [10]: -236 | Change [11]: -83% | ED50 [27]: 2 mg/kg | Weight gain [23]: -127
Structure (SMILES): CN1C(=O)N(C)C(=O)C2(CC=C3[C@H](CCC4=Cc5c(cnn5-c5ccc(F)cc5)C[C@@]43C)O2)C1=O (stereo in doubt; 12a)

Change [6]: -64% | Change [29]: -56% | Change [30]: -61% | Weight gain [10]: -224 | Weight gain [31]: -129 | Change [11]: -79% | ED50 [27]: 10 mg/kg
Structure (SMILES): C[C@]12Cc3cnn(-c4ccc(F)cc4)c3C=C1CC[C@@H]1OC3(CC=C12)C(=O)c1ccccc1C3=O
